Reference: the RNAGym collection of RNA variant scans (doi:10.1126/science.aae0568)
Fewer inactive variants are shown than the library holds.

B1: tRNA (parent)
chain: GUUCCGUUGGCGUAAUGGUAACGCGUCUCCCUCCUAAGGAGAAGACUGCGGGUUCGAGUCCCGUACGGAACG

Variants of: B1
Assay: yeast fitness relative to wild type (ratio to wild type); higher = fitter; tRNA-Arg(CCU), competitive growth, 37 C, YPD
Procedure, shortened: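 Variants of the tRNA-Arg(CCU) gene were chemically synthesised with a 3% per-site mutation rate across 69 sites and placed at the native genomic locus in Saccharomyces cerevisiae. Six parallel replicates of the pooled strains were competed in YPD at 37°C for 24 hours, and gene amplicons from the start and end populations were read by 100-nucleotide paired-end sequencing. Darwinian fitness relative to wild type was derived from changes in genotype frequencies. Genotypes required ≥ 100 starting reads, and estimates < 0.5 were set to 0.5.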

Variant | yeast fitness
GUCCCGUUGGCGUAAUGGUAACGCGUCUCCCUCCUAAGGAGAAGACUGGGGGUUCGAGUCCCGUACGGAACG | 0.943
GUCCCGUUGGCGUAAUGGUAACGCGUCUCCCUCCUAAGGAGAAGACUGGGGGUUCGAGUCCCGUUCGGAACG | 0.658
GUCCCGUUGGCGUAAUGGUAACGCGUCUCCCUCCUAAGGAGAAGACUGGGGGUUCGAGUCCCCUACGGAACG | 0.617
GUCCCGUUGGCGUAAUGGUAACGCGUCUCCCUCCUAAGGAGAAGACUGCGGGUUAGAGUCCCGUACGGAACG | 0.687
GUCCCGUUGGCGUAAUGGUAACGCGUCUCCCUCCUAAGGAGAAGACUGCGGGUUAGAGUACCGUACGGAACG | ≤ 0.5
GUCCCGUUGGCGUAAUGGUAACGCGUCUCCCUCCUAAGGAGAAGACUGCGGGUUGGAGUCCCGAACGGAACG | 0.563
GUCCCGUUGGCGUAAUGGUAACGCGUCUCCCUCCUAAGGAGAAGACUGCGGGUUUGAGUCCCGUACGGAACG | 0.687
GUCCCGUUGGCGUAAUGGUAACGCGUCUCCCUCCUAAGGAGAAGACUGCGGGUUUGAGUCACGUACGGAACG | ≤ 0.5
GUCCCGUUGGCGUAAUGGUAACGCGUCUCCCUCCUAAGGAGAAGACUGCGGGUUUGAAUCCCGUACGGAACG | 0.508
GUCCCGUUGGCGUAAUGGUAACGCGUCUCCCUCCUAAGGAGAAGACUGCGGGUUCGAGUCUCGCACGGAACG | 0.72
GUCCCGUUGGCGUAAUGGUAACGCGUCUCCCUCCUAAGGAGAAGACUGCGGGUUCGAGUCCAGUACGGAACG | 0.865
GUCCCGUUGGCGUAAUGGUAACGCGUCUCCCUCCUAAGGAGAAGACUGCGGGUUCGAGUCCUGUACGGCACG | 0.756
GUCCCAUUGGCGUAAUGGUAACGCGUCUGCCUCCUAAGGAGAAGACUGCGGGUUCGAAUCCCGUACGGAACG | ≤ 0.5
GUCCCAUUGGCGUAAUGCUAACGCGUCUCUUUCCUAAGGAGAAGACUGCGGGUUCGAGUCCCGUUCGGAACG | ≤ 0.5
GUCCCAUUGGCGUAAUGCUAACGCGUCUCUUUCCUAAGGAGAAGACUACGGGUUGGAGUCCCGUUCGGAACG | ≤ 0.5
GUCCCAUUGGCGUAAUGGUAACCCGUCUCCCUCCUAAGGAGAAGACUGGGGGGUCGGGUCCCGUACGGAACG | ≤ 0.5
GUCCCAUUGGCGUAACAGUAACGCGUCUCCCUCCUAAGGAGAAGACUGCGGGUUCGAGUCCCGUACGGAACG | ≤ 0.5
GUCCCAUUGGCGUAAUGGUAACGCGUCUCCCUCCUAAGGAGAAGACUGCGGGUCCGAGUCGCGUACGGAACG | ≤ 0.5
GUCCCCUUGGCGUUAUGGUAACGCAUCUCCCUCCUAAAGAGAAGACAGCGGGUUCGAGUCCCGUACGGAACG | ≤ 0.5
GUCCCCUUGGCGUUAUGGUAACGCAUCUCCCUCCUAAAGAGAAGACAGCGGGUUCGAGUGCCGUACGGAACG | 0.558
GUCCCCUUGGCGUAAUGGUAACGCGUCUCCCUCCUAAGGAGAAGAAUGCGGGUUCGAGUCCCGUACGGAACG | 0.645
GUCCCCUUGGCGUAAUGGUAACGCGUCUCCCUCCUAACGAGAAGAAUGCGGGUUCGAGUCCCGUACGGAACG | ≤ 0.5
GUCCCCGUGGCGUAAUGGUAACGGGUAACCCUCCUAAGGAAAAGACUGCGGGUUCGAGUCCCGUACGGAACG | 0.618
GUCCCGUUAGCGUAAUGGUAGCGCGUCUCCCUCCUAAGGGGAAGACUGCGGGUUCAAGUCCCGCACGGAACG | ≤ 0.5
GUCCCGUUAGCGUAAUGGUAACGCGUCUCCCUCCUAAGGAGAAGACUGCGGGUUCGCGUCCCGUACGGAACG | 0.584

Variant | yeast fitness
GUCCCGUUAGCGUAAUGGUAACGCGUCUCCCUCGUAAGGAGGAGACUGGGGGUUCGAGUCCUGUACGGCACG | ≤ 0.5
GUCCCGUUAGCGUAAUGGUAACGCGUCUCCCUCCUAAGGAGAAGACUCCGGGUUCGAGUCCCGUACGGAACG | 0.784
GUCCCGUUAGCGUAAUGGUAACGCGUCGCCCUCCUAAGGAGAAGACUGCGGGUUCGAGUCCCGUACGGAACG | 0.59
GUCCCGUUCGUGUAAUGGCAACGCGUCUCGCUCCUAAGGAGACGACUGCGGGUUCGAGUCCCGUACGGAACG | ≤ 0.5
GUCCCGUUGACGUAAUGGUAAAGGGUCUCCCUCCUAAGGAGAAGACUGCGGGUUCGAGUCCCGUACGGAACG | ≤ 0.5
GUCCCGUUGACGUAAUGGUAACGCGUCUCCCUCCUAAGGAGAAGAUAGCGGGUCCGAGUCCCGUACGGAACG | ≤ 0.5
GUCCCGUUGACGUAAUGGUAACACGUCUCCCUCCUAAGGAGAAGACUGCGGGUUCGAGUCCGGUACAGAACG | ≤ 0.5
GUCCCGUUGACGUAAUGGUAACGCGUCUCCCUCCUAAGGAGAAGACUGCGGAUCCAAAUCCCGUACGGAACG | ≤ 0.5
GUCCCGUUGCCGUAAUGGUCACGCGUCUCCCUCCUAAGGAGAAGACUGCGGGUUCCAGUCCCGUACGGAACG | 0.577
GUCCCGUUGCCGUAAUGGUAACGCGUCUCCCUUCUAAGGCGAAGACUGCGGGUUCGAGUCCCGUACGGAACG | ≤ 0.5
GUCCCGUUGCCGUAAUGGUAACGCGUCUCCCUCUUAAGGAGAAGACUGCGGGUUCGAGUCCCGUACGGAACG | 0.586
GUCCCGUUGCCGUAAUGGUAACGCGUCUCCCUCCUAAGGAGAAGACUGCGGGUUGGAGUCCCGUACGGAACG | ≤ 0.5
GUCCCGUUGGCAUAAUGGUAACGCGUCUCCCUCCUAAGGAGAAGACUGCGGGUUCGAGUCCCGUACGGAACG | 0.963
GUCCCGUUGGCAUUAUGGUAACGCGUCUCCCUCCUAAGGAGAAGACUGCGGGUACGUGUCCCGUACGGAACG | ≤ 0.5
GUCCCGUUGGCAUAAUGGUAGCGCGUCUCCCUCCUAAGGAGAAGAGUGCAGGUUCGAGUCCCGUACGGAACG | ≤ 0.5
GUCCCGUUGGCAUAAUGGUAACGCGUCUCCCUCCUACGGAGAAGUCUCCAGGUUCGAGUCCCGUACGGAACG | ≤ 0.5
GUCCCGUUGGCAUAAUGGUAACGCGUCUCCCUCCUAAGGAGAAGUCUGCGGGUUUGAGUCCCGUACGGAACG | ≤ 0.5
GUCCCGUUGGCAUAAUGGUAACGCGUCUCCCUCCUAAGGAGAAGUCUGCGGGUUCGAGUCCCGUAGGGAACG | 0.685
GUCCCGUUGGCAUAAUGGUAACGCGUCUCUCUCCUAAGGAGAAGAGUGCGGGUUCGAGUCCCGUACGGAACG | ≤ 0.5
GUCCCGUUGGCAUAAUGGUAACGCGUCUCCCUGCUAAGGAGCAGACUGCGGGUUCGAGUCCCGUGCGGAACG | ≤ 0.5
GUCCCGUUGGCAUAAUGGUAACGCAUCUCCCUCCUAAGGAGAAGACUGCGGGUUCGAGUCCCGUACGGAACG | 0.992
GUCCCGUUGGCAUAAUGGUAACGCGUCUCCCUCCUAAGGAGAACACUGCGGGUUCGAGUCCCGUACGGAACG | 0.546
GUCCCGUUGGCACAAUGGUAACGCGUCUCCCUCCUACGGAGAAGUCUCCGGGUUCGAGUCCCGUACGGAACG | ≤ 0.5
GUCCCGUUGGCGUAAUAGUAACGCGUCUCGCUCCUAAGGAGAAGACUGCGGGUUCGAGUCGCGUACGGAACG | ≤ 0.5
GUCCCGUUGGCGUAAUAGUAACGCGUCUCCCUCCUAAGGAGAAGACUGCGGGUCCGAGUCCCGUACGGAACG | ≤ 0.5

Variant | yeast fitness
GUCCCGUUGGCGUAAUCGUAACGCGUCUCCCUCCUAAGGAGAAGACUGCGGGUUCGAGUCCCGUACGGAACG | 0.78
GUCCCGUUGGCGUAAUGAUAACGCGUCUCCCUCCUAAGGAGAAGACUGCGGGUUCGAGUCCCGUACGGAACG | 0.916
GUCCCGUUGGCGUAAUGAUAACGCGUCUCCAUCCUAAGGAGAAGACUGCGGGUUCCAGUCCCGUACGGCACG | ≤ 0.5
GUCCCGUUGGCGUAAUGAUAACGCGUCUCCGUCCUAAGGAGAAGACUGCGGGUUCGAGUCCCGUACGGAACG | ≤ 0.5
GUCCCGUUGGCGUAAUGAUAACGCGUCUCCCUCCUAAGGAGAAGACUGCGGGAGCGAGUCCCGUACGGAACG | 0.544
GUCCCGUUGGCGUAAUGCUAACGCGUCUCUCUCCUUAGGAGAAGACUGCGGGUUAGAGUCCCGUACGGAACG | ≤ 0.5
GUCCCGUUGGCGUAAUGCUAACGCGUCUCCGUCGUAAGGAGAAGACUGCGGGUUCGAGUCCCGUACGGAACG | ≤ 0.5
GUCCCGUUGGCGUAAUGCUAACGCGUCUCCGUCCUAAGGAGAAGACUGCGGGUUCGAGUCACGUACGGAACG | 0.535
GUCCCGUUGGCGUAAUGGUAACACGUCGCCCUCCUAAGGAGAAGACUGCGGGUUCGAGUCCCGUACGGAACG | ≤ 0.5
GUCCCGUUGGCGUAAUGGUAACCCGUCUCCCUCCUAAGGAGAAGACUGCGGGUUCGAGUCCCGUACGGAACG | 0.695
GUCCCGUUGGCGUAAUGGUAACCCGUCUCACUCCUGACGAGAAGACUGCGGGUUCGAGUCCCGUACGGAACG | ≤ 0.5
GUCCCGUUGGCGUAAUGGUAACCCGUCUCCCUCCUAAGGAGAAGACUGCGGGUUCGAGUCCCGUAUGGAACG | ≤ 0.5
GUCCCGUUGGCGUAAUGGUAACGCAUCUCCCUCCUAUGGAGAAGACUGCGGGUUCGAGUCCCGUACGGAACG | 0.574
GUCCCGUUGGCGUAAUGGUAACGCAUCUCCCUCCUAAGGAGAAGGCUGCGGGUUCGAGUCCCGUACGGAACG | 0.59
GUCCCGUUGGCGUAAUGGUAACGCAUCUUCCUCCUAAGGAGAAGACUGCGGGUUCGAGUCCCGUACGGAACG | 0.681
GUCCCGUUGGCGUAAUGGUAACGCAUCUCCCUCCUAAGGAGAAGACUGCGGGUUCGAGACCCGUACGGAACG | 0.642
GUCCCGUUGGCGUAAUGGUAACGCCUCUCCCUCCUAAGGAGAAGACUACGGGUUCGAGUCCCGUACGGAACG | 0.598
GUCCCGUUGGCGUAAUGGUAACGCGUCUCCCUCCUAAAGAGAAGACUGCGGGUUCGAGUCCCGUACGGAACG | 1.05
GUCCCGUUGGCGUAAUGGUAACGCGUCUCCCUCCUAAAGAGAAGACUACGGGUUCGAGUCCCGUACGGAACG | 0.595
GUCCCGUUGGCGUAAUGGUAACGCGUCUCCCUCCUAACGAGAAGACUGCGGGUUCGAGUCCCGUACGGAACG | 0.813
GUCCCGUUGGCGUAAUGGUAACGCGUCUCCCUCCUAAGAAGAAGACUGCGGGUUCGAGUCCCGUACGGAACG | 0.898
GUCCCGUUGGCGUAAUGGUAACGCGUCUCCCUCCUAAGAAGAAGACUGCGGGUUCGUGUCCGGUACGGAACG | ≤ 0.5
GUCCCGUUGGCGUAAUGGUAACGCGUCUCCCUCCUAAGGAGAACAAUGCGGGUUCGAGUCCCGUACGGAACG | 0.672
GUCCCGUUGGCGUAAUGGUAACGCGUCUCCCUCCUAAGGAGAAGACUCCGGGUUAGAGUCCCGUACGGAACG | 0.541
GUCCCGUUGGCGUAAUGGUAACGCGUCUCCCUCCUAAGGAGAAGACUCCGGGUUCGAGUCCCGUAUGGAACG | 0.761
